Our source for the Activity and fold change (FC) values is ChEMBL document CHEMBL6071171, “Molecular Mechanisms of Methamphetamine-Induced Addiction via TAAR1 Activation” (J Med Chem, 2024).

Changes are numbered by the printed parent chain. Active and inactive are the calls of the source. The rule behind the calls is not given here.

Holding throughout (type): cell-based
The test system of experiment [1] is T1, Trace amine-associated receptor 1 (Homo sapiens), Q96RJ0 [V184A].
T1 sequence (whole entry): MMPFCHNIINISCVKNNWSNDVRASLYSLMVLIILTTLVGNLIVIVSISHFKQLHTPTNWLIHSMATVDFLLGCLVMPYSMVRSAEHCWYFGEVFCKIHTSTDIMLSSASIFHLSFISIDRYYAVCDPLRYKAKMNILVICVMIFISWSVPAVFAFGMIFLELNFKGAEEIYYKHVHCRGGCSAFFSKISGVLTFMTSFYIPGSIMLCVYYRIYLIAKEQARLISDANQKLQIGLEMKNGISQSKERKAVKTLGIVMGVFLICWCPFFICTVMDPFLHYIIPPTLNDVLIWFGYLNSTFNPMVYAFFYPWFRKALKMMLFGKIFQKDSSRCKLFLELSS
Put plainly: Agonist activity against TAAR1 V184A mutant (unknown origin) expressed in HEK293 cells assessed as increase in cAMP accumulation incubated for 30 mins by HTRF assay. The procedure, abridged: (§1)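 HEK293 cells harvested 48 h after transfection with plasmid at 1 μg mL–1; 8000 cells per well incubated 30 min at 37 °C with agonist over 10–4 to 10–10 M. cAMP read by HTRF (d2-cAMP plus Eu-cryptate antibody, 1 h room temperature; excitation 330 nm, emission 620/665 nm). pEC50 and Emax from dose–response curves; mean ± s.e.m. of three independent experiments, each in technical triplicate.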

The subject of experiment [2] is T2, Trace amine-associated receptor 1 (Homo sapiens), Q96RJ0 [F268A].
T2 sequence (whole entry): T1 sequence (whole entry) with A184V, F268A
Put plainly: Agonist activity against TAAR1 F268A mutant (unknown origin) expressed in HEK293 cells assessed as increase in cAMP accumulation incubated for 30 mins by HTRF assay. As to conditions: filed as agonist. In outline:
as §1
In general terms: Changes in cAMP serve as a functional read-out for many G protein-coupled receptors.

Experiment [3] has as its system T3, Trace amine-associated receptor 1 (Homo sapiens), Q96RJ0 [F186A].
T3 sequence (whole entry): T1 sequence (whole entry) with A184V, F186A
Description: Agonist activity against TAAR1 F186A mutant (unknown origin) expressed in HEK293 cells assessed as increase in cAMP accumulation incubated for 30 mins by HTRF assay. In outline:
as §1

Experiment [4] relates to T4, Trace amine-associated receptor 1 (Homo sapiens), Q96RJ0 [Y294A].
T4 sequence (whole entry): T1 sequence (whole entry) with A184V, Y294A
Description: Agonist activity against TAAR1 Y294A mutant (unknown origin) expressed in HEK293 cells assessed as increase in cAMP accumulation incubated for 30 mins by HTRF assay. In outline:
as §1

Experiment [5] concerns T5, Trace amine-associated receptor 1 (Homo sapiens), Q96RJ0 [F267A].
T5 sequence (whole entry): T1 sequence (whole entry) with A184V, F267A
Description: Agonist activity against TAAR1 F267A mutant (unknown origin) expressed in HEK293 cells assessed as increase in cAMP accumulation incubated for 30 mins by HTRF assay. The procedure, abridged:
as §1

Experiment [6] relates to T6, Trace amine-associated receptor 1 (Homo sapiens), Q96RJ0 [D103A].
T6 sequence (whole entry): T1 sequence (whole entry) with D103A, A184V
Description: Agonist activity against TAAR1 D103A mutant (unknown origin) expressed in HEK293 cells assessed as increase in cAMP accumulation incubated for 30 mins by HTRF assay. In outline:
as §1

Experiment [7] relates to T7, Trace amine-associated receptor 1 (Homo sapiens), Q96RJ0 [G293A].
T7 sequence (whole entry): T1 sequence (whole entry) with A184V, G293A
Description: Agonist activity against TAAR1 G293A mutant (unknown origin) expressed in HEK293 cells assessed as increase in cAMP accumulation incubated for 30 mins by HTRF assay. In outline:
as §1

Experiment [8] concerns T8, Trace amine-associated receptor 1 (Homo sapiens), Q96RJ0 [I290A].
T8 sequence (whole entry): T1 sequence (whole entry) with A184V, I290A
Description: Agonist activity against TAAR1 I290A mutant (unknown origin) expressed in HEK293 cells assessed as fold increase in cAMP accumulation incubated for 30 mins by HTRF assay relative to control. To be noted: filed as agonist.

Experiment [9] relates to T9, Trace amine-associated receptor 1 (Homo sapiens), Q96RJ0 [I104A].
T9 sequence (whole entry): T1 sequence (whole entry) with I104A, A184V
Put plainly: Agonist activity against TAAR1 I104A mutant (unknown origin) expressed in HEK293 cells assessed as increase in cAMP accumulation incubated for 30 mins by HTRF assay. In outline: as §1

For experiment [10], the system named is T10, Trace amine-associated receptor 1 (Homo sapiens), Q96RJ0 [F195A].
T10 sequence (whole entry): T1 sequence (whole entry) with A184V, F185A
Put plainly: Agonist activity against TAAR1 F195A mutant (unknown origin) expressed in HEK293 cells assessed as increase in cAMP accumulation incubated for 30 mins by HTRF assay. The procedure, abridged: as §1

The subject of experiment [11] is T11, Trace amine-associated receptor 1 (Homo sapiens), Q96RJ0 [W264A].
T11 sequence (whole entry): T1 sequence (whole entry) with A184V, W264A
Put plainly: Agonist activity against TAAR1 W264A mutant (unknown origin) expressed in HEK293 cells assessed as increase in cAMP accumulation incubated for 30 mins by HTRF assay. The procedure, abridged: as §1

For the molecule `NCCc1ccccc1`, the result in [1] and in experiment [3] was inactive. Moreover, the outcome in [2] was Active.

For `CN[C@@H](C)Cc1ccccc1`, the outcome in [4], in experiment [5], in [6], in experiment [7], in experiment [3] and in experiment [9] was inactive. In addition, the result in [10] and in experiment [11] was inactive. In addition, the result in experiment [1] (filed as agonist) and in experiment [2] was Active. The fold change (FC) in experiment [8] is 6.
